Activity calls are given as the source filed them. No cut-off for these calls is given here.
Assays:
[1] = system: Mycobacterium tuberculosis; assay: Activity of arabinosyltransferase in Mycobacterium tuberculosis membrane assessed as [14C]Araf incorporation by TLC autoradiography
[2] = system: Mycobacterium avium; assay: Antimycobacterial activity against Mycobacterium avium NJ 211 at 12.8 to 128 ug/mL; type: functional, organism-based
[3] = Inhibition of arabinosyltransferase in Mycobacterium tuberculosis membrane assessed as blockade of [14C]Araf incorporation to {Ara-f(1>5)Araf-O_C8H17] acceptor molecule by TLC autoradiography
In short: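 Competition format of the membrane AraTs assay: MOPS pH 8.0, MgCl2, ATP, β-mercaptoethanol, DP-[14C]Araf donor, 37°C for 1 h. Native acceptor Araf(1→5)Araf-O-C8H17 is held at 0.4 mM. Competitors are added at 0.5, 0.75, 1.0, 2.0, 4.0 and 6.0 mM. Product formation is judged by TLC (CHCl3:MeOH:NH4OH:H2O) with autoradiography at −70 °C for 3 days. IC50 is derived from the extent of product formation.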

| SMILES | Km [1] [µM] | Activity [2] | IC50 [3] [µM] |
| --- | --- | --- | --- |
| CCCCCCCCO[C@H]1O[C@H](CO[C@H]2O[C@H](CO)[C@@H](O)[C@@H]2O)[C@@H](O)[C@@H]1F | 560 | Active | 3580 |
| CCCCCCCCO[C@@H]1C[C@H](O)[C@@H](CO[C@H]2O[C@H](CO)[C@@H](O)[C@@H]2O)O1 | 150 | Active | 2450 |
| CCCCCCCCO[C@H]1O[C@H](CO[C@H]2O[C@H](CO)[C@@H](O)[C@@H]2O)C[C@@H]1O | 110 | Active | 2150 |
